Assay results pooled from the literature.
Each line is one published result; the experiments were not run side by side.
Target: Microtubule-associated serine/threonine-protein kinase 1 (MAST1, Homo sapiens, UniProt Q9Y2H9)

O=C(Nc1c[nH]nc1C(=O)NC1CCNCC1)c1cc(F)cc(F)c1
remaining binding (binding; competition with immobilised ligand; 1 µM): 100%

CCC(=O)N[C@@H]1CC[C@H](C(=O)N(C)c2ccc(-c3nc4ccccc4o3)cc2)C1
remaining binding (cell-free assay; competition with immobilised ligand; 1 µM): 94%

CN(C)c1nccc(-c2cnn3ncccc23)n1
remaining binding (binding; 1 µM): 76%

COc1ncc2cc3ccccc3nc2c1C#N
remaining binding (cell-free assay; competition with immobilised ligand; 5 µM): 98%

Cc1cnn2ncc(-c3ccnc(N(C)C)n3)c2c1
remaining binding (binding; 1 µM): 100%

Cc1cnc(Nc2ccc(C(=O)N3CCC(N4CCCC4)CC3)cc2)nc1-c1cc2ccccc2s1
remaining binding (binding; competition with immobilised ligand; 1 µM): 55%

c1cncc(-c2cccc(Nc3nccc(NC4CCCCC4)n3)c2)c1
remaining binding (binding; competition with immobilised ligand; 10 µM): 95%

O=C(c1ccc(Nc2ncc(Cl)c(-c3cc4ccccc4s3)n2)cc1)N1CCC(N2CCCC2)CC1
remaining binding (binding; competition with immobilised ligand; 1 µM): 52%

CS(=O)(=O)N1CCCC(NC(=O)[C@H](CCC2CCCCC2)NC(=O)c2ccc(CNc3ncnc4c3nnn4-c3ccccc3)cc2)C1 (stereo partly drawn)
remaining binding (cell-free assay; competition with immobilised ligand; 0.1 µM): 100%

COc1cnc(Nc2cccc(S(N)(=O)=O)c2)nc1N1CCN(c2ccccc2)C(=O)C1
remaining binding (binding; competition with immobilised ligand; 1 µM): 100%

Cc1cc(-n2nc(Cc3cc(F)cc(C(F)(F)F)c3)nc2C)ccc1C(N)=O
remaining binding (cell-free assay; competition with immobilised ligand; 1 µM): 100%

F[C@@H]1CCN(c2nccc(-c3cnn4ncccc34)n2)C1
remaining binding (binding; 1 µM): 100%

CNC(=O)[C@@H]1CC[C@@H](n2c(-c3ccc4cnccc4c3)nc3ccc(C(=O)NCc4cccc(C(N)=O)c4)cc32)C1
remaining binding (binding; competition with immobilised ligand; 1 µM): 100%

C[C@@H](c1ccc(-n2cnc3c(N)ncnc32)cc1)N1CCc2nn(C)c(Cc3ccccc3)c2C1=O
remaining binding (binding; competition with immobilised ligand; 0.1 µM): 40%

CN([C@@H]1CCc2c(CC(=O)O)c3ccccc3n2C1)S(=O)(=O)c1ccc(F)cc1
remaining binding (cell-free assay; competition with immobilised ligand; 1 µM): 100%

N[C@@H]1CCN(c2nccc(-c3cnn4ncccc34)n2)C1
remaining binding (binding; 1 µM): 100%

COc1ccc2cc(OCC3(C(=O)O)CN(C(=O)c4ccc(F)cc4)C3)ccc2c1
remaining binding (cell-free assay; competition with immobilised ligand; 1 µM): 100%

CN(CCCC(F)(F)F)c1nccc(-c2cnn3ncccc23)n1
remaining binding (binding; 1 µM): 100%

O=C(NCCCN1CCOCC1)c1ccc(Nc2nccc(-c3cc4ccccc4s3)n2)cc1
remaining binding (binding; competition with immobilised ligand; 1 µM): 78%

C[C@H]1CCN(c2nccc(-c3cnn4ncccc34)n2)C1
remaining binding (binding; 1 µM): 82%

Cc1c(NC(=O)c2cc(C(N)=O)nc3cc(F)ccc23)c(C(F)(F)F)nn1Cc1ccc(C#N)cc1
remaining binding (cell-free assay; competition with immobilised ligand; 1 µM): 77%
